According to ChEMBL document CHEMBL1145835, “Novel potent 5-HT(1F) receptor agonists: structure-activity studies of a series of substituted N-[3-(1-methyl-4-piperidinyl)-1H-pyrrolo[3,2-b]pyridin-5-yl]amides” (J Med Chem, 2003):

What was measured:
[1] = biological target: 5-hydroxytryptamine receptor 1B (Homo sapiens, UniProt P28222); assay: In vitro binding affinity by radioligand binding assay using cell line expressing human 5-hydroxytryptamine 1B receptor
In short: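 Ki (nM) from radioligand binding on cell lines each expressing one human serotonin receptor subtype. Values are means of at least three determinations with SEM.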

[2] = biological target: T1, 5-hydroxytryptamine receptor 1F (Homo sapiens, UniProt P30939); assay: In vitro binding affinity was determined by radioligand binding assay using cell line expressing human 5-hydroxytryptamine 1F receptor
T1 sequence (P30939 whole entry): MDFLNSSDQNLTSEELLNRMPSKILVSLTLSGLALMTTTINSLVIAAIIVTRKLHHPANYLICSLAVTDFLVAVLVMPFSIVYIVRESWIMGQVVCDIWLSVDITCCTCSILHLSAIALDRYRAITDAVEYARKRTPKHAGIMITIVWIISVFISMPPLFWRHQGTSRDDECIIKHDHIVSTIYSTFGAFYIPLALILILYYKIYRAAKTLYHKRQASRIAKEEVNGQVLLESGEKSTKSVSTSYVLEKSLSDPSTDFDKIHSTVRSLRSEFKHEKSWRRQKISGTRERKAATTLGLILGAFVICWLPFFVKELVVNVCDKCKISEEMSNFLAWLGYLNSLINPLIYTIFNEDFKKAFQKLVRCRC
In short: (§1)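 Ki (nM) from radioligand binding on cell lines each expressing one human serotonin receptor subtype. Values are means of at least three determinations with SEM. ND: Ki not determined, when a 10⁻⁷ M test ligand gave <50% displacement of radioligand.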

[3] = biological target: 5-hydroxytryptamine receptor 1D (Homo sapiens, UniProt P28221); assay: In vitro binding affinity by radioligand binding assay using cell line expressing human 5-hydroxytryptamine 1D receptor; in short: as §1
[4] = biological target: T2, 5-hydroxytryptamine receptor 1A (Homo sapiens, UniProt P08908); assay: In vitro binding affinity by radioligand binding assay using cell line expressing human 5-hydroxytryptamine 1A receptor; in short: as §1
T2 sequence (P08908 whole entry): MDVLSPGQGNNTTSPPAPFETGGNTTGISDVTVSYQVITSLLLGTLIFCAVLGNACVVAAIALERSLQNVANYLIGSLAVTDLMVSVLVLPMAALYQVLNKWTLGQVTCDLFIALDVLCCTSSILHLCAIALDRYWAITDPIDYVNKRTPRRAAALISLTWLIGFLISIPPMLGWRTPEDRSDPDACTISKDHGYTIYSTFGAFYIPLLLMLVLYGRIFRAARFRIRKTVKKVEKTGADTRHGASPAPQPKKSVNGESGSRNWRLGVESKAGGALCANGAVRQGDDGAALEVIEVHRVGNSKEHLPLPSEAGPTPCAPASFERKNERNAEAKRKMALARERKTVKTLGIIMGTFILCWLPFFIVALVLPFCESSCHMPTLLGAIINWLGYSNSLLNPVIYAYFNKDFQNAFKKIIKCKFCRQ

[5] = biological target: T1, 5-hydroxytryptamine receptor 1F; assay: In vitro effective concentration for stimulation of [35S]GTP-gamma-S, binding in mouse LM(tk-)cells expressing the human 5-hydroxytryptamine 1F receptor; format: functional
[6] = biological target: T3, 5-hydroxytryptamine receptor 1F (Homo sapiens) (UniProt P30939); assay: Maximum stimulation of [35S]GTP-gamma-S, binding expressed relative to the maximal effect of 5-hydroxytryptamine […]; format: functional
T3 sequence (whole entry): T1 sequence (P30939 whole entry)

Oryctolagus cuniculus = species on record: Oryctolagus cuniculus; assay: In vitro contractile response in rabbit saphenous vein; format: functional
In short: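 Rabbit saphenous vein rings. Maximal contraction is expressed as % of the contraction induced by KCl (67 mM), with the concentration giving the maximal response recorded. Means (SEM) of three to seven determinations.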

Cavia porcellus = assay: In vivo efficacy in neurogenic plasma protein extravasation screen using guinea pig neurogenic PPE assay (1 ng/kg, po) at 1 hr postdose; format: functional
In short: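 Guinea pig neurogenic dural PPE screen. Single oral dose of 1 ng/kg, then unilateral trigeminal ganglion stimulation with Evan's blue-labelled plasma protein leakage. Read-out is the fluorescence ratio of stimulated to unstimulated dura at 1 h or 24 h postdose. A ratio near 1 means full efficacy; near 1.8 means ineffective.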

5-hydroxytryptamine receptor 1B, sequence (P28222 whole entry): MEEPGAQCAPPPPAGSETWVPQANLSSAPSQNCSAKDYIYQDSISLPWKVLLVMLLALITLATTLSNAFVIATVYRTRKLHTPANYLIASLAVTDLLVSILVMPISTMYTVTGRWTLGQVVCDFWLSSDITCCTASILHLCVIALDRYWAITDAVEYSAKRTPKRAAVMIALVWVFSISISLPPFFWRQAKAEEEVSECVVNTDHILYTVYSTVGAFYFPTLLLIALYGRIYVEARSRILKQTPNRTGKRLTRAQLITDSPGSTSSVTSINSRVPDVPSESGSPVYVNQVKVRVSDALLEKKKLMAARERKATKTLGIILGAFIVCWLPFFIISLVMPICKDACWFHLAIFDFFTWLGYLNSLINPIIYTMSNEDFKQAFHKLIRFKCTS
5-hydroxytryptamine receptor 1D, sequence (P28221 whole entry): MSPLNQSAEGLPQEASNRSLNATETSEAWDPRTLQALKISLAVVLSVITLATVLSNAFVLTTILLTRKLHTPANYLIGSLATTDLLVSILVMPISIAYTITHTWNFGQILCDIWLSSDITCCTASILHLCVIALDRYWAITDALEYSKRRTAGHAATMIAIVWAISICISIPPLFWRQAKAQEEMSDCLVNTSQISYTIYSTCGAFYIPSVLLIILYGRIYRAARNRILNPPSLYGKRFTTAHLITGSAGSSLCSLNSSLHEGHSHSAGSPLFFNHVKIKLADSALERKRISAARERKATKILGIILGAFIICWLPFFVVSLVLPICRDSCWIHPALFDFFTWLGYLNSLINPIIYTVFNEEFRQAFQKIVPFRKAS

Compound | Ki [1] [nM] | Ki [2] [nM] | Ki [3] [nM] | Ki [4] [nM] | EC50 [5] [nM] | Emax [6] [%] | Response (Oryctolagus cuniculus) [%] | Efficacy (Cavia porcellus)
CN1CCC(c2c[nH]c3ccc(N)nc23)CC1 | 800 | 100 | 420 |  |  |  |  | 
CC(C)N1CCC(c2c[nH]c3ccc(NC(=O)c4ccc(F)cc4)nc23)CC1 |  | 30 |  |  |  |  |  | 
CN1CCC(c2c[nH]c3ccc(NC(=O)c4ccc(F)cc4)cc23)CC1 |  | 2.1 | 430 | 22 |  |  |  | 
Cc1ccccc1C(=O)Nc1ccc2[nH]cc(C3CCN(C)CC3)c2n1 | 150 | 12 | 440 | 106 |  |  |  | 
CC(=O)Nc1ncc2[nH]cc(C3CCN(C)CC3)c2n1 | 2900 | 220 | 470 | 780 |  |  |  | 
CN1CCC(c2c[nH]c3ccc(NC(=O)c4ccco4)nc23)CC1 | 1100 | 13 | 930 | 560 | 11 | 82 |  | 
CN1CCC(c2c[nH]c3ccc(OS(C)(=O)=O)nc23)CC1 | 25 | 4.7 | 8 |  |  |  |  | 
Cc1cccc(C(=O)Nc2ccc3[nH]cc(C4CCN(C)CC4)c3n2)c1 | 1200 | 5.8 | 490 | 100 |  |  |  | 
CN1CCC(c2c[nH]c3cnc(NC(=O)c4ccc(F)cc4)cc23)CC1 | 80 | 13 | 53 | 17 |  |  |  | 
COc1cccc(C(=O)Nc2ccc3[nH]cc(C4CCN(C)CC4)c3n2)c1 |  | 16 |  | 98 |  |  |  | 
CN1CCC(c2c[nH]c3ccc(NC(=O)c4cccc(F)c4)nc23)CC1 | 1600 | 11 | 690 | 135 |  |  |  | 
O=C(Nc1ccc2[nH]cc(C3CCN(CCc4ccccc4)CC3)c2n1)c1ccc(F)cc1 |  | 75 |  |  |  |  |  | 
CN1CCC(c2c[nH]c3ccc(NC(=O)Nc4ccc(F)cc4)nc23)CC1 | 3.2 | 11 | 3.8 |  |  |  |  | 
CNC(=O)Nc1ccc2[nH]cc(C3CCN(C)CC3)c2n1 | 14 | 2.5 | 8.5 |  |  |  |  | 
CN1CCC(c2c[nH]c3ccc(NC(=O)C4CCCC4)nc23)CC1 | 640 | 11 | 740 | 2000 |  |  |  | 
CCN1CCC(c2c[nH]c3ccc(NC(=O)c4ccc(F)cc4)nc23)CC1 |  | 170 |  |  |  |  |  | 
CCCCN1CCC(c2c[nH]c3ccc(NC(=O)c4ccc(F)cc4)nc23)CC1 |  | 14 |  |  |  |  |  | 
COc1ccc2[nH]cc(C3CCN(C)CC3)c2n1 | 110 | 23 | 23 |  |  |  |  | 
CN1CCC(c2c[nH]c3ccc(NC(=O)c4cccc(C#N)c4)nc23)CC1 | 590 | 11 |  | 100 |  |  |  | 
CC(=O)Nc1ccc2[nH]cc(C3CCN(C)CC3)c2c1 | 390 | 9.7 | 150 | 68 |  |  |  | 
CCCC(=O)Nc1ccc2[nH]cc(C3CCN(C)CC3)c2n1 |  | 6.9 |  |  | 13 | 94 | 12.4 | 
CCCCC(=O)Nc1ccc2[nH]cc(C3CCN(C)CC3)c2n1 |  | 14 |  |  |  |  |  | 
CCCCCCCC(=O)Nc1ccc2[nH]cc(C3CCN(C)CC3)c2n1 | 32 | 20 | 110 |  |  |  |  | 
CN1CCC(c2c[nH]c3ccc(NC(=O)C(C)(C)C)nc23)CC1 |  | 62 |  |  |  |  |  | 
CN1CCC(c2c[nH]c3ccc(NC(=O)c4cccc([N+](=O)[O-])c4)nc23)CC1 | 390 | 42 | 330 | 130 |  |  |  | 
CCN1CC=C(c2c[nH]c3ccc(NC(C)=O)nc23)CC1 |  | 21 |  |  |  |  |  | 

Compound | Ki [1] [nM] | Ki [2] [nM] | Ki [3] [nM] | Ki [4] [nM] | EC50 [5] [nM] | Emax [6] [%] | Response (Oryctolagus cuniculus) [%] | Efficacy (Cavia porcellus)
CN1CCC(c2c[nH]c3ccc(NC(=O)c4ccncc4)nc23)CC1 | 330 | 8.4 | 420 | 40 | 11 | 97 |  | 
CCN1CC=C(c2c[nH]c3ccc(NC(=O)c4ccc(F)cc4)nc23)CC1 |  | 25 |  |  |  |  |  | 
CN1CCC(c2c[nH]c3ccc(NS(C)(=O)=O)nc23)CC1 | 610 | 19 | 380 |  |  |  |  | 
Cc1ccc(C(=O)Nc2ccc3[nH]cc(C4CCN(C)CC4)c3n2)cc1 |  | 12 |  | 30 |  |  |  | 
CC(=O)Nc1ccc2[nH]cc(C3CCNCC3)c2n1 |  | 45 |  |  |  |  |  | 
CCCCCC(=O)Nc1ccc2[nH]cc(C3CCN(C)CC3)c2n1 |  | 13 |  |  |  |  |  | 
CN1CCC(c2c[nH]c3ccc(NC(=O)c4cccs4)nc23)CC1 | 390 | 7.1 | 650 | 350 | 15 | 61 |  | 
CN1CCC(c2c[nH]c3ccc(O)nc23)CC1 |  | 100 |  |  |  |  |  | 
CC(=O)Nc1cc2c(C3CCN(C)CC3)c[nH]c2cn1 |  | 210 | 39 | 2 |  |  |  | 
CCCN1CCC(c2c[nH]c3ccc(NC(=O)c4ccc(F)cc4)nc23)CC1 |  | 18 |  |  |  |  |  | 
CN1CCC(c2c[nH]c3ccc(NC(=O)C4CC4)nc23)CC1 | 1700 | 9.8 | 1800 | 1400 | 34 | 77 | 2.3 | 1.4
CN1CCC(c2c[nH]c3ccc(NC(=O)C4CCC4)nc23)CC1 | 380 | 8.7 | 900 | 2000 | 21 | 81 | 17 | 
CN1CCC(c2c[nH]c3cnc(NC(=O)c4ccc(F)cc4)nc23)CC1 | 6000 | 67 | 1900 | 200 |  |  |  | 
CCC(=O)Nc1ccc2[nH]cc(C3CCNCC3)c2n1 |  | 35 |  |  |  |  |  | 
CN1CCC(c2c[nH]c3ccc(NC(=O)c4ccc(Cl)cc4Cl)nc23)CC1 |  | 4.1 | 83 | 5.1 |  |  |  | 
CN1CCC(c2c[nH]c3ccc(NC(=O)c4ccc([N+](=O)[O-])cc4)nc23)CC1 | 270 | 7.7 | 340 | 38 |  |  |  | 
CN1CCC(c2c[nH]c3ccc(NS(=O)(=O)c4ccc(F)cc4)nc23)CC1 |  | 27 |  |  |  |  |  | 
CN1CCC(c2c[nH]c3ccc(NC(=O)C4CCCCC4)nc23)CC1 |  | 20 |  | 660 |  |  |  | 
CN1CCC(c2c[nH]c3ccc(NC(=O)c4ccccn4)nc23)CC1 | 1000 | 6.3 | 820 | 41 | 25 | 63 |  | 
COc1ccccc1C(=O)Nc1ccc2[nH]cc(C3CCN(C)CC3)c2n1 | 750 | 20 |  | 20 |  |  |  | 
CCNC(=O)Nc1ccc2[nH]cc(C3CCN(C)CC3)c2n1 |  | 3.8 | 40 |  |  |  |  | 
CN1CCC(c2c[nH]c3ccc(OS(=O)(=O)c4ccc(F)cc4)nc23)CC1 |  | 7.5 | 30 |  |  |  |  | 
CN1CCC(c2c[nH]c3ccc(NC(=O)c4ccccc4[N+](=O)[O-])nc23)CC1 |  | 19 | 170 | 64 |  |  |  | 
CN1CCC(c2c[nH]c3ccc(NC(=O)c4ccoc4)nc23)CC1 | 930 | 4.6 | 1100 | 840 | 11 | 88 |  | 
O=C(Nc1ccc2[nH]cc(C3CCNCC3)c2n1)c1ccc(F)cc1 |  | 9.5 |  |  |  |  |  | 
CN1CCC(c2c[nH]c3ccc(NC(=O)c4ccccc4F)nc23)CC1 |  | 19 |  | 42 |  |  |  | 
